# PglD inh = inhibitors of Campylobacter jejuni PglD acetyltransferase; purified PglD enzyme, DTNB colorimetric CoA detection; inhibition, % at 12.5 µM; 360,000 compounds, 0.098% hits; in the data active = inhibition above about 16%, passing the limit was not always enough
# CR mimetic SO = lowers age-related superoxide in aged yeast cells; S. cerevisiae aged cells, superoxide DHE fluorescence; active compounds read low; 330,000 compounds, 0.18% hits; superoxide response (% of plate mean), % at 10 µM;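 active = superoxide response under a set limit, about three screen SD below normal, cut at about 65% in these data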;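 note: yeast aged for seven days with compound at 30 °C before DHE staining; 100% = average MFI of all compound-treated wells on the plate with controls excluded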
# Ecoli rRNA inh = inhibits bacterial ribosomal RNA function over humanized ribosomes. E. coli WT GFP vs humanized-ribosome RFP mutants, fluorescence, 24 h; active compounds read low; DMSO median 0, no signal -100. GFP signal change (wild-type ribosome), % (no concentration beside the values). 350,000 compounds, 1.6% hits;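 active = significant combined selectivity score with lowered wild-type GFP, culture density cut under 30%, mutant RFP and density less affected; inactive = any of these conditions unmet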
# Cneo AK release = causes C. neoformans cell lysis; adenylate kinase release luminescence, 4 h; normalised: neutral wells 0, clomiphene wells 100; lysis activity, % at 15 µM; 360,000 compounds, 0.2% hits; AID 651654;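 active = mean lysis activity across replicates of at least 80%, whatever share of replicates individually reach that level; inactive = mean lysis activity below 80%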
#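 read-out = cell lysis signal | test system = log-phase Cryptococcus neoformans yeast cells | input = cells at 5 × 10^6 per mL | medium = fresh YPD growth medium | signal = luminescent adenylate kinase detection reagent | timing = 4 h at 37 °C static, read 1 h later | dosing = single dose | controls = Clomiphene as positive lysis control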
# SUMO Mot1 rescue = blocks SUMOylation pathway, rescuing yeast Mot1-301 growth; S. cerevisiae Mot1-301 growth rescue, ATP luminescence, 38.5C; percent above DMSO median, 100 means doubled; growth rescue, % at 18.8 µM; 320,000 compounds, 1% hits; AID 2716;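 active = every valid replicate shows activation above 250% relative to neutral control wells; inactive = the rest, any valid replicate at or below 250%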;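 note: OY570 slx delta 5 strain wells were the positive control but not used for scaling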
# Superoxide pick = yeast aging superoxide inhibition, cherry pick confirmation; shares compounds with CR mimetic SO; S. cerevisiae aging, superoxide DHE fluorescence; active compounds read low; superoxide response (% of plate), % at 10 µM; 850 compounds, 1% hits; AID 434994;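 active = superoxide signal below 65% of the plate average of sample wells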;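 note: cells aged with compound for 7 days at 30 degrees C before staining; 100% equals mean DHE fluorescence of all compound wells on the plate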
# DHE counter = compound alters DHE oxidation or fluorescence in yeast. shares compounds with CR mimetic SO. S. cerevisiae BY4741, flow cytometry; active compounds read low. fluorescence response, % at 10 µM. 850 tested, under 10 active. AID 435000;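 active = fluorescence response below 15%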;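 note: percent of the mean fluorescence averaged over all compound wells on the plate; lower means stronger quenching of DHE signal or ROS scavenging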
# Active calls of the source: *; . = no result given. Most compounds without a hit are left out; they make up all but 2.2% or so of the library.
SMILES,PglD inh,CR mimetic SO,Ecoli rRNA inh,Cneo AK release,SUMO Mot1 rescue,Superoxide pick,DHE counter
CN1C(=O)c2cc(NC(=O)c3ccc(F)c(F)c3)ccc2OC[C@@H]2O[C@@H](CC(=O)N[C@H]3CCN(Cc4ccccc4)C3)CC[C@@H]21,0,.,-4,20,.,.,.
O=C(C1CC1)N1C[C@H]2[C@@H](c3ccccc31)[C@H](CO)N2S(=O)(=O)c1ccccc1,-3,.,2,-1,.,.,.
CCNC(=O)C[C@H]1CC[C@H]2[C@H](COc3ccc(NC(=O)c4ccc(C(F)(F)F)cc4)cc3C(=O)N2C)O1,1,.,1,-1,.,.,.
COc1ccc(-n2ncc3c(NCC(C)C)ncnc32)cc1,0,78,.,-12,-7,117,106
COc1ccc(C)cc1S(=O)(=O)Nc1ccc(F)cc1,-8,111,.,2,-18,115,96
CCCCS(=O)(=O)C(=C1Nc2ccccc2N1)S(=O)(=O)CCCC,.,99,.,.,-2,.,.
C[C@H]1CN([C@@H](C)CO)C(=O)CCCn2nncc2CO[C@@H]1CN(C)Cc1cccnc1,-4,.,1,4,.,.,.
CCN(c1ccc(OC)cc1)S(=O)(=O)c1cc(-c2cc(C)no2)ccc1OC,-3,63*,-31*,-4,-10,103,91
Cc1ccc(/C=C/C(=O)NCc2ccncc2)cc1,3,104,.,1,22,.,.
COc1ccc2nc3ccccc3nc2c1NC(=O)c1ccccc1Cl,.,53*,19,.,-1,80,93
COCCCNc1ccn2nc(-c3cccc(OCc4ccccc4)c3)cc2n1,-4,.,-26,-20,.,.,.
Nc1nc(SCC(=O)Nc2ccc(Oc3ccccc3)cc2)n[nH]1,-6,98,.,-6,-2,.,.
CC(C)c1ccc2c(c1)CC[C@H]1[C@](C)(CN)CCC[C@]21C,2,.,8,1,.,.,.
O=C(/C=C/c1cccs1)NC(=S)NNC(=O)Cc1cccs1,3,39*,.,3,-27,73,97
C#CCSc1nnc(-c2ccc(O)cc2)o1,4,86,-3,-8,-1,99,102
CC(C)NC(=O)N(C)C[C@H]1Oc2ccc(NC(=O)NC3CCCCC3)cc2CC(=O)N([C@@H](C)CO)C[C@H]1C,-8,.,2,0,.,.,.
COc1ccc([N+](=O)[O-])cc1N(CC(=O)N1CCOCC1)S(C)(=O)=O,.,100,13,.,-5,.,.
Cc1ccccc1-c1nc(-c2ccc(Br)o2)no1,-1,97,26,0,-4,.,.
Cc1noc(C)c1NC(=O)Nc1ccc2c(c1)C(=O)N([C@H](C)CO)C[C@@H](C)[C@H](CN(C)C(=O)Nc1c(C)noc1C)O2,-2,.,4,2,.,.,.
COc1ccc(CC(=O)Nc2nc(-c3cccnc3)cs2)cc1,-1,63*,.,1,-2,98,108
CN(C(=O)Nc1cccc(C(F)(F)F)c1)C1CCCCC1,-1,54*,4,2,-7,91,103
CCN1CCN(C(=O)CS(=O)(=O)Cc2nc(-c3ccccc3C)oc2C)CC1,-5,99,2,-2,20,.,.
Cc1ccc2cc(NC(=O)Cc3ccccc3)ccc2n1,3,63*,-12,-5,-9,104,104
COc1ccc(CCNC(=O)CNS(=O)(=O)c2ccc(N(C)C)c([N+](=O)[O-])c2)cc1OC,0,65*,-20,-2,7,100,99
COc1cccc(Nc2c([N+](=O)[O-])cncc2[N+](=O)[O-])c1,0,110,-13,-1,147,.,.
SMILES,PglD inh,CR mimetic SO,Ecoli rRNA inh,Cneo AK release,SUMO Mot1 rescue,Superoxide pick,DHE counter
COc1ccc(NC(=O)Nc2cccc3c2O[C@@H](CN(C)S(=O)(=O)c2ccc(Cl)cc2)[C@@H](C)CN([C@@H](C)CO)C3=O)cc1,2,.,-4,-4,.,.,.
COCCNC[C@H]1[C@@H](c2ccccc2)[C@@H](CO)N1c1nc(C)c(C)s1,-3,.,-2,-10,.,.,.
CCCN1CN=C(Nc2nc3ccccc3o2)NC1,-6,97,18,0,-7,.,.
Cc1ccc(OCC(=O)N2CCN(c3nnc(-c4ccc(C)cc4)c4ccccc34)CC2)cc1,0,89,.,7,-9,.,.
Cc1nn(Cc2ccc(C(=O)NN)cc2)c(C)c1Cl,.,100,-11,.,95,.,.
FC(F)(F)c1cnc(N2CCN(C(=S)NCc3ccccc3)CC2)c(Cl)c1,.,100,-9,.,-9,.,.
Cc1cccc(-n2c(Cc3cc(=O)[nH]c(=O)[nH]3)nnc2SCC(=O)N2CCCCC2)c1,-1,106,8,-6,-11,.,.
O=c1c2ccc(Cl)cc2nc(-c2cccc(C(F)(F)F)c2)n1O,.,65*,.,.,-1,88,89
C[C@@H]1CCCCO[C@@H](CN(C)C(=O)Nc2ccc3c(c2)OCO3)[C@@H](C)CN([C@H](C)CO)C(=O)c2cc(NS(=O)(=O)c3ccccc3)ccc2O1,-1,.,5,5,.,.,.
O=C(C1CC1)N1CC(=O)N2[C@H](CO)[C@H](c3ccc(C#Cc4cccc(F)c4)cc3)[C@@H]2C1,.,.,3,.,.,.,.
Cc1ccc(C)c(NS(=O)(=O)c2ccccc2C)c1,5,103,-1,4,-23,91,93
CNC[C@@H]1Oc2ccc(N)cc2C(=O)N([C@H](C)CO)C[C@H]1C,-1,.,0,6,.,.,.
COCCCNC(=S)N/N=C/c1ccc(OC)cc1,3,98,-6,8,3,.,.
C=CCOc1ccccc1CN1CCC(Oc2ccc(C(=O)N3CCCC3)cc2)CC1,-1,65*,7,10,-11,117,111
CC/C(=N\NC(=O)c1nnn(-c2nonc2N)c1-c1ccc2c(c1)OCO2)c1ccccc1,-4,125,4,-3,-2,.,.
COc1ccc(CCC(=O)NCCOc2ccc(C)cc2)cc1,2,39*,2,0,156,95,91
C[C@H](CO)N1C[C@H](C)[C@@H](CN(C)C(=O)c2ccc(F)cc2)OCc2ccccc2-c2c(n(C)c3ccccc23)C1=O,.,.,-3,.,.,.,.
COc1ccccc1OCC(=O)NC1CCCc2ccccc21 (stereo not given),-2,89,-1,6,-3,.,.
CC(C)=NNc1nc2sc3c(c2c(=O)[nH]1)CC(C)(C)OC3,.,50*,.,.,-15,95,92
CC(=O)OCCN(Cc1ccccc1)Cc1ccc2c(c1)OCO2,8,64*,.,-1,-5,116,111
Cc1ccc(C)c(S(=O)(=O)Nc2ccc(O)cc2)c1,-5,92,.,1,-11,108,111
